Assay outcomes from PubChem.
MPTP block: inhibitors of mitochondrial permeability transition pore; isolated mouse mitochondria, Ca2+ swelling absorbance, 30 min; inhibition, % at 10 µM; hit rate 1.4% among 360,000;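 active = inhibition of 50% or more, scaled per plate between neutral and stimulator controls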;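 note: 0% = DMSO wells given calcium and 100% = 1 mM EGTA wells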
MC4R antag cAMP: antagonists of human melanocortin 4 receptor (MC4R); P32245; MC4R-expressing cells, MTII-stimulated cAMP, LANCE TR-FRET; inhibition, % at 6.5 µM; hit rate 0.48% among 360,000; AID 540295;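 active = inhibition above its plate's cutoff, the mean of tested wells on that plate plus 3 SD, cut at about 29% in these data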;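 note: 0% = Melanotan II alone and 100% = Melanotan II plus saturating MCL0020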
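Material: U2OS-MC4R stable cell line | Reagent: Melanotan II challenge after compound preincubation | Doses: One concentration, 6.5 µM nominal | Incubation: 30-min compound preincubation, 1-h Melanotan II challenge, 1-h detection, room temperature | Signal: TR-FRET cAMP assay | Replicates: One well per compound, no replicates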
MC4R ag barr: agonists of human melanocortin 4 receptor (MC4R) beta-arrestin | activation, % at 8.9 µM | P32245 | U2OS MC4R beta-arrestin complementation, luminescence; percent of melanotan II response, DMSO zero | hit rate 0.98% among 360,000 | AID 540308;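 active = activation above a per-plate cutoff, the mean activation of sample wells on that plate plus 3 SD, cut at about 8% in these data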
ATG4B inh: inhibitors of human ATG4B cysteine protease; Q9Y4P1; ATG4B cleavage of LC3-PLA2, NBD-HPC fluorescence, 1 h; inhibition, % at 8.33 µM; hit rate 0.51% among 340,000; in the data active = inhibition above about 40%
Target sequence (Q9Y4P1 whole entry, looked up): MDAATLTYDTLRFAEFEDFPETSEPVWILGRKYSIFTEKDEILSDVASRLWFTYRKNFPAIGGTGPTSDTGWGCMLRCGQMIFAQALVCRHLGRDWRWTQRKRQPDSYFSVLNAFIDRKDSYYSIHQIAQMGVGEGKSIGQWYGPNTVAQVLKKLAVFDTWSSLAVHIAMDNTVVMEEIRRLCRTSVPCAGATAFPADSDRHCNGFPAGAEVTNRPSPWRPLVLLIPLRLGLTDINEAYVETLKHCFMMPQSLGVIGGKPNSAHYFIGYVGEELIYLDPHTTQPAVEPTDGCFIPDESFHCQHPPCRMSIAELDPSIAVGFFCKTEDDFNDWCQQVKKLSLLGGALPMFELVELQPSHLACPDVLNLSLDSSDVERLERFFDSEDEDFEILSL
SMARCA2 act: SMARCA2 function activation, primary screen | hit rate 1% among 370,000 | activation, % at 9.1 µM | MG213 cells, MMTV-luciferase reporter, dexamethasone, overnight; in the data active = activation above about 7.8%;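 note: 0% = vehicle wells and 100% = reference activator wells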
The depositor's hits bear a star. In the library only some 4.1% were active in any assay of this set; here they are far more common.

Results for Cc1ccc(COc2ccc(-c3nnco3)cc2)cc1 ?
MPTP block: 0; MC4R antag cAMP: 4; MC4R ag barr: -1; ATG4B inh: -1; SMARCA2 act: 1

What do the screens show for `Brc1ccccc1/C=N/Nc1ccccn1`?
MPTP block: 0; MC4R antag cAMP: -5; MC4R ag barr: 9.4*; ATG4B inh: 3; SMARCA2 act: -1

Results for CC1CCN(C2=C(NS(=O)(=O)c3ccc(Cl)cc3)C(=O)c3ccccc3C2=O)CC1 ?
MPTP block: 2; MC4R antag cAMP: -3; MC4R ag barr: -2; ATG4B inh: -1; SMARCA2 act: 0

What do the screens show for `CCC(=O)Nc1cc(-c2nn(C)c(=O)c3ccccc23)ccc1OC`?
MPTP block: -1; MC4R antag cAMP: 18; MC4R ag barr: -2; ATG4B inh: 4; SMARCA2 act: -2

How did Cc1ccccc1S(=O)(=O)N1CCCc2nc(-c3ccc(F)cc3)ccc21 do in these assays?
SMARCA2 act: -8

How did Cc1cccc(OCc2n(CC(=O)OC3CC(C)CCC3C(C)C)c3ccccc3[n+]2C)c1 (stereo not given) do in these assays?
MPTP block: 9; MC4R antag cAMP: -3; MC4R ag barr: 23*; ATG4B inh: 13

How did CCn1nc(C(=O)Nc2ccc(C)c(C)c2)c(Cl)c1Cl do in these assays?
MPTP block: 1; MC4R antag cAMP: 3; MC4R ag barr: 8.7*; ATG4B inh: -2; SMARCA2 act: 6

What do the screens show for `C=CCN1C(C(=O)OC)CN(Cc2cn(CCC3OCCO3)nn2)CCS1(=O)=O` (stereo not given)?
SMARCA2 act: -4

How did C[C@@H]1CN(c2ccc(N3CCN(C(=O)OC(C)(C)C)C[C@@H]3C)cc2C#N)C[C@H](C)O1 do in these assays?
SMARCA2 act: -4

How did COC(=O)Nc1nc(-c2cc(Cl)ccc2Cl)cs1 do in these assays?
MPTP block: 1; MC4R antag cAMP: 6; MC4R ag barr: 10*; ATG4B inh: 7; SMARCA2 act: -1

How did Cc1cc(C)cc(OC(=O)CCN2C(=O)c3ccccc3C2=O)c1 do in these assays?
MPTP block: -2; MC4R antag cAMP: 0; MC4R ag barr: 3; ATG4B inh: 12; SMARCA2 act: 1

What do the screens show for `c1ccc(COc2ccc(OCCCCN3CCCC3)cc2)cc1`?
MPTP block: 6; MC4R antag cAMP: -2; MC4R ag barr: -1; ATG4B inh: 2; SMARCA2 act: 19*

How did COC(=O)C1CCCN(C(=O)C2CCN(S(=O)(=O)c3cccs3)CC2)C1 (stereo not given) do in these assays?
SMARCA2 act: 3

How did O=[N+]([O-])c1ccc(/C=N/Nc2ccnc3cc(Cl)ccc23)o1 do in these assays?
MPTP block: 21; MC4R antag cAMP: -8; MC4R ag barr: -3; ATG4B inh: 1; SMARCA2 act: 3

What do the screens show for `COc1ccc(NC(=O)CCCNS(=O)(=O)c2ccc3[nH]c(=O)oc3c2)cc1OC`?
SMARCA2 act: -2

How did CCOC(=O)c1ccc(N2C(=O)CC(N3CCCC(C)C3)C2=O)cc1 (stereo not given) do in these assays?
MPTP block: 0; MC4R antag cAMP: 29*; MC4R ag barr: 2; ATG4B inh: 12; SMARCA2 act: 1

Results for CN(C)c1ccc(-c2nc3ncc(Cl)cc3[nH]2)cc1 ?
SMARCA2 act: -4

How did Nc1ccccc1Sc1nc2ccccc2[nH]1 do in these assays?
MPTP block: 0; MC4R antag cAMP: -3; MC4R ag barr: -3; ATG4B inh: -7; SMARCA2 act: 9.2*

How did c1cnc(SCC2CCCCC2)c(-c2nc3ccccc3[nH]2)c1 do in these assays?
SMARCA2 act: 5

How did CCCCCCCCN1C(=O)[C@@H](CC(=O)NCc2ccc(OC)c(OC)c2)C[C@@]2(C(=O)OC)C1=C[C@H](COCc1ccccc1)O[C@@H]2C do in these assays?
SMARCA2 act: 1

How did Cc1cccc(-c2cccc3c4c([nH]c23)[C@@H]2C[C@H]3[C@@H](CN2CC4)[C@H](C)ON3C)c1 do in these assays?
SMARCA2 act: -3

Results for O=C(NC(=S)NCCO)c1sc2ccccc2c1Cl ?
MPTP block: 2; MC4R antag cAMP: 9; MC4R ag barr: -2; ATG4B inh: 0; SMARCA2 act: 4

How did O=C(Cc1cccs1)NC1CCCCN(Cc2ccc(Cl)cc2)C1=O (stereo not given) do in these assays?
SMARCA2 act: -2

How did COc1ccc(-n2c(SCC(=O)Nc3ccc(Oc4ccccc4)cc3)nnc2-c2ccc(C)cc2)cc1 do in these assays?
SMARCA2 act: -3

What do the screens show for `COP(=O)(O)CCOCCC(CC(C)C)NC(=O)OCc1ccccc1` (stereo not given)?
SMARCA2 act: -2

How did Cc1ccc(NC(=O)Cc2csc(-c3ccccc3)n2)cc1F do in these assays?
MPTP block: 25; MC4R antag cAMP: 14; MC4R ag barr: 3; ATG4B inh: 0; SMARCA2 act: -1

Results for CC1(C)CC2CC(C)(CN2C(=O)c2cc(-c3ccc(O)cc3)on2)C1 (stereo not given) ?
MPTP block: 2; MC4R antag cAMP: -8; MC4R ag barr: 8.9*; ATG4B inh: 5; SMARCA2 act: -4

How did COc1ccc(CCNC(=O)c2cc(-c3ccccc3)on2)cc1OC do in these assays?
MPTP block: -1; MC4R antag cAMP: 14; MC4R ag barr: 9.5*; ATG4B inh: -11; SMARCA2 act: 2

Results for S=c1nc(Cc2ccc(Cl)cc2)[nH]c2ccccc12 ?
MPTP block: 2; MC4R antag cAMP: -8; MC4R ag barr: 8.9*; ATG4B inh: 2; SMARCA2 act: -1

Results for O=C(CSc1nc2c(c(=O)n1-c1ccc(Br)cc1)SCC2)Nc1nccs1 ?
MPTP block: -2; MC4R antag cAMP: 3; MC4R ag barr: -1; ATG4B inh: 57*; SMARCA2 act: 0

What do the screens show for `C=CCNc1nc(-c2cccc(OC)c2O)nc2ccccc12`?
MPTP block: 29; MC4R antag cAMP: -10; MC4R ag barr: 9.4*; ATG4B inh: -10; SMARCA2 act: 0

What do the screens show for `COc1ccc(OCC(C)CN2CCC(C(O)(c3ccccc3)c3ccccc3)CC2)cc1` (stereo not given)?
SMARCA2 act: -1

Results for COc1ccc(COc2ccsc2C(=O)Nc2ccc(Cl)cc2)cc1 ?
MPTP block: 3; MC4R antag cAMP: -7; MC4R ag barr: 8.7*; ATG4B inh: -1; SMARCA2 act: 3

What do the screens show for `O=C(CCl)N(CCCNC(=O)C(F)(F)F)c1ccc([N+](=O)[O-])cc1`?
MPTP block: 0; MC4R antag cAMP: 8; MC4R ag barr: 13*; ATG4B inh: -9; SMARCA2 act: -13
